Data set [1] relates to HEK293. Briefly: Cytotoxicity against human HEK293 cells expressing human SERT assessed as decrease in cell viability after 48 hrs neutral red dye assay. The settings on record: HEK293, 48 h. Type of data set: functional, cell-based. The gist of the method: (§1)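 5x10^4 cells/well grown to sub-confluence (24-36 h), then exposed to compound 48 h. Neutral red dye 3+1 h, solubilised in 50% ethanol/1% acetic acid, absorbance 540 nm (690 nm background). Viability as percent of vehicle-treated cells; pEC50 by non-linear sigmoidal regression over 4 concentrations, triplicate on two independent days. Controls 30 mM sodium azide, 2% Triton-X. HEK293-hSERT cells kept in Geneticin, used up to 30 passages.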

The target of data set [2] is T1, Sodium-dependent serotonin transporter (Homo sapiens, UniProt P31645). The settings on record: HEK293, at 1 µM.
Target sequence in this assay (P31645 whole entry, looked up): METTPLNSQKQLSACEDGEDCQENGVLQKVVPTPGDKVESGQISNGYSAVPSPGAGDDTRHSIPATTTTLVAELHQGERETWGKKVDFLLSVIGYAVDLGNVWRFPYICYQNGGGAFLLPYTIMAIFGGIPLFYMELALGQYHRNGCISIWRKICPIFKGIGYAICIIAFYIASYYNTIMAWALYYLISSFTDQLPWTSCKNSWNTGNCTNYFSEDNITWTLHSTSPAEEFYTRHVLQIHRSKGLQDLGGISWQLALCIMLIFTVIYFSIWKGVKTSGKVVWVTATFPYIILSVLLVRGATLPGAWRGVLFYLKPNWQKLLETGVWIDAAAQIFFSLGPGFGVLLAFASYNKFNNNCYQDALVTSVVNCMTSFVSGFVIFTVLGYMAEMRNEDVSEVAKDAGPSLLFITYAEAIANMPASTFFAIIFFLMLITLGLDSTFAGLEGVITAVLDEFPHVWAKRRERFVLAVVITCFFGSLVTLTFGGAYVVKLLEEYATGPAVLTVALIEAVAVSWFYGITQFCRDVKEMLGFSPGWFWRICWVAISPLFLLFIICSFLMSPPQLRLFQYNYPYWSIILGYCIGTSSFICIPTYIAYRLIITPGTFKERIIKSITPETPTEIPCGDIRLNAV
Data set [3] relates to SH-SY5Y. Briefly: Antiproliferative activity against human SH-SY5Y cells after 24 hrs Alamar blue assay. Type of data set: functional, cell-based. Summed up:
(§2)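 Alamar Blue viability: 1-5x10^4 cells/well treated 24 h, then Alamar Blue (pre-warmed) 4-6 h at 37 °C in the dark. Fluorescence read at 590 nm (excitation 544 nm), background of medium plus dye subtracted, untreated cells = 100% viability. Miconazole 10 µM as cell-death control. Range 1 µM-1 mM, triplicate on two independent days. pEC50 from non-linear sigmoidal regression.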

For data set [4], the system named is DG-75. As to the kind of experiment: Antiproliferative activity against human DG75 cells after 24 hrs Alamar blue assay. Type of data set: functional, cell-based. The settings on record: DG-75, 24 h. Summed up: as §2
The subject of data set [5] is HEK293. Briefly: Cytotoxicity against human HEK293 cells assessed as decrease in cell viability after 48 hrs neutral red dye assay. Type of data set: functional, cell-based. The settings on record: HEK293, 48 h. The gist of the method:
as §1

A short description of data set [6]: Antiproliferative activity against human chemosensitive MUTU-I cells after 24 hrs Alamar blue assay. Type of data set: functional, cell-based. Summed up:
as §2
Background: Alamar Blue is a resazurin reagent that responds to reducing activity.

For data set [7], the target named is T1, Sodium-dependent serotonin transporter. The settings on record: HEK293, at 100 µM.
Target sequence in this assay (P31645 whole entry, looked up): as above
A further data set deals with PBMC. As to the kind of experiment: Cytotoxicity against human PBMC cells assessed as decrease in cell viability 10 or 50 uM after 24 hrs Alamar blue assay. Type of data set: cell-based. Summed up:
(§3)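 1-5x10^4 cells/200 µl given 10 or 50 µM for 24 h (MUTU-I, MDA-MB231, PBMC) or […]. Alamar Blue at 37 °C in the dark 4-6 h, then fluorescence read with 544/590 nm. Media-only background subtracted; untreated cells set as 100% viability. Mean of six points (triplicate, two independent days). PBMCs from a healthy donor, isolated by ficoll density separation.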

For data set [8], the target named is T1, Sodium-dependent serotonin transporter. Briefly: Inhibition of [3H]-serotonin reuptake at human SERT expressed in HEK293 cells after 15 to 20 mins by fluorescence neurotransmitter transporter assay. Type of data set: cell-based.
Target sequence in this assay (P31645 whole entry): as the sequence (P31645 whole entry, looked up) above
For data set [9], the system named is DG-75. Briefly: Cytotoxicity against human chemoresistant DG75 cells expressing SERT assessed as decrease in cell viability 10 or 50 uM after 72 hrs Alamar blue assay. Type of data set: functional, cell-based. The settings on record: for EC50: DG-75, 72 h. Summed up:
as §3

The test system of data set [10] is SH-SY5Y. Briefly: Cytotoxicity against human SH-SY5Y cells expressing human SERT assessed as decrease in cell viability after 48 hrs neutral red dye assay. Type of data set: functional, cell-based.
Data set [11] deals with DG-75. Briefly: Induction of apoptosis in human chemoresistant DG75 cells assessed as formation of apoptotic bodies by propidium iodide FACS analysis. Type of data set: functional, cell-based. For orientation: In flow cytometry, cells or beads pass a laser one at a time.
Data set [12] in a line: Induction of apoptosis in human chemosensitive MUTU-I cells assessed as formation of apoptotic bodies by propidium iodide FACS analysis. Type of data set: functional, cell-based.
The next data set has as its system MDA-MB-231. As to the kind of experiment: Cytotoxicity against human MDA-MB-231 cells assessed as decrease in cell viability 10 or 50 uM after 24 hrs Alamar blue assay. Type of data set: functional, cell-based. Summed up: as §3
Data set [13] relates to MUTU-I. Briefly: Induction of apoptosis in human chemosensitive MUTU-I cells assessed as induction of PARP cleavage at 10 uM after 4 hrs. Type of data set: functional, cell-based. The gist of the method:
(§4)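 PARP cleavage by Western blot: 5x10^6 cells pelleted (500 ×g, 5 min), washed, and lysed in Laemmli buffer with protease inhibitors. Lysates run on 8% SDS-PAGE, transferred to PVDF, and probed with anti-PARP detecting full-length 113 kDa and cleaved 85 kDa forms. HRP secondary antibody, chemiluminescence detection.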

Data set [14] relates to MUTU-I. As to the kind of experiment: Induction of apoptosis in human chemosensitive MUTU-I cells assessed as chromatin condensation and membrane bledding at 10 uM after 4 hrs. Type of data set: functional, cell-based. Summed up:
(§5)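 Cells at 3x10^5 cells/mL exposed for 4 h or 8 h. 150 µl aliquots were cytocentrifuged onto slides (500 ×g, 2 min), air-dried, methanol-fixed, and stained with eosin Y and methylene blue. Morphology was examined by light microscopy at 60x.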

A short description of data set [15]: Cytotoxicity against human chemosensitive MUTU-I cells expressing SERT assessed as decrease in cell viability 10 or 50 uM after 24 hrs Alamar blue assay.
Data set [16] relates to MUTU-I. Briefly: Induction of apoptosis in human chemosensitive MUTU-I cells assessed as caspase 3/7 activation at 10 uM after 4 hrs. Type of data set: functional, cell-based.
A further data set concerns the target Tubulin (Homo sapiens) (UniProt P68371+Q9H4B7+P0DPH7+P68366+Q13509+Q71U36+P04350+Q3ZCM7+P07437+P68363+Q9BQE3+Q6PEY2+Q13885+Q9BVA1+Q9BUF5). As to the kind of experiment: Inhibition of tubulin polymerisation in human chemosensitive MUTU-I cells after 30 mins. Type of data set: cell-based.
For data set [17], the system named is MUTU-I. As to the kind of experiment: Induction of apoptosis in human chemosensitive MUTU-I cells assessed as chromatin condensation and membrane bledding at 10 uM after 8 hrs. Type of data set: functional, cell-based. The gist of the method:
as §5

Data set [18] deals with MUTU-I. Briefly: Induction of apoptosis in human chemosensitive MUTU-I cells assessed as accumulation at G2/M phase after 2 to 8 hrs by propidium iodide FACS analysis relative to taxol. Type of data set: functional, cell-based. Summed up:
(§6)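 750,000 MUTU-I cells per sample treated for the stated time, then harvested (300 ×g, 5 min), washed in ice-cold PBS and fixed overnight at 4 °C in 70% ethanol. Stained with RNase A and propidium iodide, 30 min at 37 °C in the dark. Flow cytometry counted 10,000 gated cells for cell-cycle phases. Taxol 10 µM as positive control.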

Data set [19] is described as follows: Induction of apoptosis in human chemosensitive MUTU-I cells assessed as accumulation at pre-G1 phase at 10 uM by propidium iodide FACS analysis. Type of data set: functional. Summed up: as §6
Data set [20] relates to MUTU-I. As to the kind of experiment: Induction of apoptosis in human chemosensitive MUTU-I cells assessed as caspase 3/7 activation at 10 uM after 5 hrs. Type of data set: functional, cell-based. The gist of the method:
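Caspase 3/7 activity by homogeneous fluorogenic kit: 0.5x10^5 cells exposed to compound (10 µM) for 5 h, then 100 µl Z-DEVD-R110 substrate added. After 2 h, cleaved substrate measured at 521 nm (excitation 499 nm).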

For data set [21], the system named is MUTU-I. As to the kind of experiment: Induction of apoptosis in human chemosensitive MUTU-I cells assessed as induction of PARP cleavage at 10 uM after 8 hrs. Type of data set: functional, cell-based. The gist of the method:
as §4

The target of data set [22] is T2, Tyrosine-protein phosphatase non-receptor type 1 (Homo sapiens) (UniProt P18031).
T2 sequence (whole entry): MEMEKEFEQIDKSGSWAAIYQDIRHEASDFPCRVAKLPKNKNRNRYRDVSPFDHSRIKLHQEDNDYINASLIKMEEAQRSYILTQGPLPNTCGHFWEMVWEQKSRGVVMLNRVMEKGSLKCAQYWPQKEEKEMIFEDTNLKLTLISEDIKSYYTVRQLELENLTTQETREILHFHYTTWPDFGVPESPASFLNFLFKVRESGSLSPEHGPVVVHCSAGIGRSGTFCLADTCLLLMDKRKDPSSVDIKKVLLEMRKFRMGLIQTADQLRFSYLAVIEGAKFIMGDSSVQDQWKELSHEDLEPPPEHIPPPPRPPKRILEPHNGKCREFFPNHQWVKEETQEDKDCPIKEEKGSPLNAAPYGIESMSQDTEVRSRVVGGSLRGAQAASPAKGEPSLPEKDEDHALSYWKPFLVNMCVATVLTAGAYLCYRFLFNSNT
As to the kind of experiment: Inhibition of human recombinant PTP1B in chemosensitive MUTU-I cells after 30 mins. Type of data set: cell-based. Summed up:
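Recombinant PTP1B expressed in E. coli, incubated with compound and a phosphopeptide substrate for 30 min at 30 °C. Released phosphate detected by malachite green at 620 nm and quantified against a phosphate standard curve. Suramin as positive control.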

This note sets out measurements from ChEMBL document CHEMBL1671778, “Synthesis and serotonin transporter activity of 1,3-bis(aryl)-2-nitro-1-propenes as a new class of anticancer agents” (Bioorg Med Chem, 2011).

Each structure is given as a SMILES string. The source made the active and inactive calls. The calls are words filed in the database; no cut-off is given here.

The term EC50 denotes the concentration needed to bring the measured effect to its halfway point. As usually defined, the inhibition is the change of the read-out against control, counted positive when it falls. A word on the IC50: it is the concentration that inhibits the measured activity by half.

Regarding `CSc1ccc(CC(N)Cc2ccc(SC)cc2)cc1`, the EC50 is 31.6 µM with HEK293 [1]; 12.6 µM in the data set on SH-SY5Y [3]; 25.1 µM in the data set on DG-75 [4]; 20 µM in the data set with HEK293 [5]; 12.6 µM in data set [6]; 25.1 µM in the data set on DG-75 [9]. The EC50 with SH-SY5Y [10] is 20 µM. Also, the inhibition in data set [2] was 50%; in data set [7], 98%. In addition, the Activity result in the data set with PBMC was “Toxic”. The same compound yielded an IC50 in data set [8] of 2.5 µM.
`CSc1ccc(CC(Cc2ccc(SC)cc2)NC=O)cc1`: the concentration for a half-maximal effect (EC50) in the data set on HEK293 [1] is 100 µM; in the data set with DG-75 [11], 10 µM; in the data set with SH-SY5Y [3], 31.6 µM; with DG-75 [4] it was 5010 µM; in the data set with HEK293 [5], greater than 10000 µM; in [12], 13 µM. The EC50 in the data set with DG-75 [9] and in the data set with SH-SY5Y [10] was 31.6 µM throughout. Moreover, the inhibition in data set [2] is 5%; in data set [7] it was 85%. The Activity entry with PBMC is given as “Non-toxic”. Moreover, the result in the data set on MDA-MB-231 and in the data set with DG-75 [9] was Active. The IC50 in data set [8] stood at 15.7 µM.
As to `CC(=O)O[C@H]1C(=O)[C@@]2(C)[C@H]([C@H](OC(=O)c3ccccc3)[C@]3(O)C[C@H](OC(=O)[C@H](O)[C@@H](NC(=O)c4ccccc4)c4ccccc4)C(C)=C1C3(C)C)[C@]1(OC(C)=O)CO[C@@H]1C[C@@H]2O` [PACLITAXEL], the result in the data set on MUTU-I [13], in the data set on MUTU-I [14] and with MUTU-I [16] was inactive. Besides, the IC50 in data set [15] is 0.01 µM.
Consider `NC(Cc1ccc(Cl)cc1)Cc1ccc(Cl)cc1`, for which the EC50 was 5.01 µM in the data set with SH-SY5Y [3], 25.1 µM with DG-75 [4] and 0.158 µM in data set [6]. For the same compound, the Activity entry in the data set on PBMC is listed as “Toxic”.
With `O=[N+]([O-])/C(=C\c1ccc(Cl)cc1)Cc1ccc(Cl)cc1`, the result in the data set on MUTU-I [13], with MUTU-I [17], with MUTU-I [18], in the data set with MUTU-I [20], in the data set on MUTU-I [14] and in the data set on MUTU-I [21] was Active. In addition, the result in the data set with MUTU-I [16] was Active. For the same compound, the inhibition entry (at Tubulin (Homo sapiens); in data set [22]) was “inactive” each time. The inhibition was 0% in data set [2] and 23% in data set [7]. Besides, the figures for the EC50 (in the data set on SH-SY5Y [3]; in the data set on DG-75 [4]; in [6]) were 2.51 µM, 12.6 µM and 1 µM, respectively. The Activity in [19] was 41%.
On to `O=[N+]([O-])/C(=C\c1ccc2c(c1)OCO2)Cc1ccc2c(c1)OCO2`, for which the concentration for a half-maximal effect (EC50) with HEK293 [1] is 12.6 µM; with SH-SY5Y [3], 31.6 µM; with DG-75 [4] it was 50.1 µM; in the data set on HEK293 [5], 7.94 µM; in data set [6], 3.16 µM; with DG-75 [9] it was 1 µM. The concentration for a half-maximal effect (EC50) in the data set with SH-SY5Y [10] was 15.8 µM. For the same compound, the result in the data set with MUTU-I [13], in the data set with MUTU-I [17], with MUTU-I [18], in the data set with MUTU-I [20], with MUTU-I [14] and with MUTU-I [21] was Active. The outcome in the data set with MUTU-I [16] was Active. Also, the inhibition result (at Tubulin (Homo sapiens); in data set [22]) was “inactive” each time. For the same compound, the inhibition was found to be 15% in data set [2] and 36% in data set [7]. In addition, in [19], the Activity is reported as 30%.
